CFTR F508del cor = CFTR F508del correction in bronchial cells; hit rate 0.36% among 350,000; activity (quench increase), % at 7.58 µM; AID 720511; CFBE cells, YFP halide quenching; stimulated with forskolin plus potentiator P3; % fluorescence drop versus neutral controls;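 active = mean added fluorescence quench of at least 8% versus neutral control, with both replicates also reaching 8%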;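 also: cells transiently co-express mutant CFTR-F508del with the halide-sensitive YFP; corrector assay measuring rescue of mutant channel to the surface after 24 h compound exposure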
E-selectin induc = induces E-selectin expression in human endothelial cells; HUVEC E-selectin immunofluorescence imaging; normalized: neutral wells 0, TNF-alpha wells 100; activation, % at 7.58 µM; hit rate 0.37% among 260,000; AID 686992;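 active = mean E-selectin-positive cell signal at least 10% of the positive control, reached in at least 60% of replicates, without over 20% cell loss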
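Assay system: HUVEC primary endothelial cells. Input: 3,000 HUVEC seeded per well. Doses: one compound dose added by pin transfer. Read-out basis: % PE-positive cells. Benchmarks: TNF-alpha high, DMSO low. Detection: immunofluorescence imaging. Buffer or medium: EGM-2, gelatin.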
FGF22 binding = binders of recombinant human FGF22 by thermal shift; Q9HCT0; SYPRO orange fluorescence; percent of sucrose octasulfate shift, DMSO zero; activity (Tm shift, normalised), % at 9.99 µM; hit rate 1.5% among 340,000; AID 651658;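 active = mean Tm shift, scaled 0 neutral to 100 positive control, at about 1.3% or above, every replicate too, limit read from the data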
Target sequence (Q9HCT0 whole entry, looked up): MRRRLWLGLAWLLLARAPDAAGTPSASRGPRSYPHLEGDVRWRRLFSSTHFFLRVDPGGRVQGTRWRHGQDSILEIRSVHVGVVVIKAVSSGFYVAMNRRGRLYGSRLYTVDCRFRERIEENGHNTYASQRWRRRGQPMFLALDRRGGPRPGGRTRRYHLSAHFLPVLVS
DENV2 CPE = protects cells from dengue virus 2 cytopathic effect; DENV2-infected cells, cytopathic effect rescue, plate reader; CPE inhibition, % at 9.99 µM; hit rate 1.7% among 350,000; AID 651640; in the data active = CPE inhibition above about 20%, passing the limit was not always enough; tested in BHK-21 cells
ERAP1 HTS inh = ERAP1 (human) enzyme inhibition | Q9NZ08 | recombinant ERAP1, Leu-AMC fluorescence, 60 min | inhibition, % at 10.7 µM | hit rate 0.15% among 340,000 | AID 652197;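 active = mean replicate inhibition of at least 30%, or all replicates individually reaching that 30% level; inactive = mean below 30% and not every replicate reaching it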
Each line names hits and unclear results; the compound was inactive in the other large screens; ! = a repeat was not active. A selection: hits, their analogues and other compounds. The true share with any hit is near 3.7%.

O=C(c1ccc(F)cc1)N1CC(=O)N2[C@H](C1)[C@H](c1ccc(C3=CCCC3)cc1)[C@@H]2CO	DENV2 CPE 53.2 (no result: FGF22 binding, ERAP1 HTS inh)
O=C(c1cc(-c2ccc(Cl)cc2Cl)on1)N1CCCC1	FGF22 binding 44
CCN1/C(=C\C(=S)Nc2ccccc2)Sc2ccccc21	FGF22 binding 44.2
CC(C)NC(=O)N(C)C[C@@H]1Oc2ncc(C#CCC3CCCC3)cc2C(=O)N([C@H](C)CO)C[C@H]1C	none
Cc1noc(C)c1NC(=O)Nc1cccc2c1O[C@@H](CN(C)Cc1ccc(-c3ccccc3)cc1)[C@@H](C)CN([C@@H](C)CO)C2=O	DENV2 CPE inconclusive
O=C(Nc1ccccc1)N1CC(=O)N2[C@@H](CO)[C@@H](c3ccc(C#CC4CCCC4)cc3)[C@@H]2C1	DENV2 CPE inconclusive (no result: FGF22 binding)
Oc1cccc2ccc(/C=C/c3c(F)cccc3Cl)nc12	FGF22 binding 43.1 (no result: E-selectin induc)
CCCNC(=O)C[C@H]1CC[C@H]2[C@@H](COC[C@H](O)CN2C(=O)C2CCOCC2)O1	none
C[C@@H]1CN([C@H](C)CO)C(=O)c2cccc(NC(=O)c3cnccn3)c2O[C@H]1CN(C)S(C)(=O)=O	none
O=C(N/N=C/c1ccc(O)cc1)c1[nH]c2ccc(Br)cc2c1-c1ccccc1	CFTR F508del cor 10.0
CC(C)c1ccc(NC2CCCN(C(=O)c3cccc(N4CCNC4=O)c3)C2)cc1 (configuration not stated)	DENV2 CPE 29 (no result: E-selectin induc)
O=C(C[C@@H]1C[C@@H]2c3cc(NC(=O)Nc4ccccc4F)ccc3O[C@@H]2[C@H](CO)O1)NC1CCCC1	DENV2 CPE 49
C/C=C/c1ccc([C@@H]2[C@@H](CO)N3C(=O)CN(C(=O)Nc4ccc(F)cc4)C[C@H]23)cc1	none
COCCNC(=O)C(C)Oc1ccccc1 (configuration not stated)	FGF22 binding 43.1
Cc1ccc(-c2ccccc2[C@@H]2[C@H](C#N)N(C(=O)Cc3cccnc3)[C@H]2CO)cc1	DENV2 CPE 26
Cc1cc(OC(=O)c2ccc(S(=O)(=O)N3CCCC3)cc2)c([N+](=O)[O-])c(=O)[nH]1	FGF22 binding 42.9
CC=Cc1ccc2n(c1=O)C[C@@H]1[C@@H](CO)[C@H](C(=O)N3CCC(Cc4ccccc4)CC3)N(CCC)[C@H]21 (mixture of isomers)	none (no result: FGF22 binding)
Cc1ccc(NC2C(=O)NC(=O)NC2=O)cc1	DENV2 CPE 36
O=C(C[C@H]1CC[C@H]2[C@@H](COC[C@@H](O)CN2C(=O)Nc2ccc(Cl)c(Cl)c2)O1)NCc1ccc(Cl)c(Cl)c1	FGF22 binding 1.3
OCCC1CN(Cc2cnc(-c3ccc(Cl)cc3)nc2)CCN1C1CCCCC1 (configuration not stated)	DENV2 CPE 50 (no result: ERAP1 HTS inh)
CC(C)(C)c1ccc2c(c1)C(=O)c1ccccc1C2=O	none (no result: CFTR F508del cor, E-selectin induc)
NC(N)=NN=C(c1ccc(F)cc1)c1ccc(C(F)(F)F)cc1	CFTR F508del cor 12.5
CC(C)(O)C#Cc1ccc([C@H]2[C@H]3CN(C(=O)c4ccc(F)cc4)CCCCN3[C@H]2CO)cc1	none
Cc1[nH]c2ccccc2c1C1=CC(=O)C=CC1=O	ERAP1 HTS inh 78
Cc1ccc(-c2ccc3c(c2)O[C@H](CN(C)C(=O)Nc2ccc(C(F)(F)F)cc2)[C@H](C)CN([C@@H](C)CO)S3(=O)=O)cc1	CFTR F508del cor 8.6
O=C1ON=C(c2cccc([N+](=O)[O-])c2)/C1=C/c1ccc(O)cc1	none (no result: FGF22 binding)
O=C(NC[C@@H]1CC[C@H]2[C@H](CN2Cc2cc(-c3ccccc3)on2)O1)c1ccc2c(c1)OCO2	none (no result: E-selectin induc, FGF22 binding, ERAP1 HTS inh)
CNC(=O)C[C@@H]1CC[C@@H]2[C@@H](COc3ccc(NC(=O)Nc4ccc(F)c(F)c4)cc3C(=O)N2C)O1	none
CCC(C)C(NC(=O)OC(C)(C)C)C(=O)NC(C)C(N)=O (configuration not stated)	FGF22 binding 43
C[C@@H]1CCCCO[C@H](CN(C)Cc2ccc3c(c2)OCO3)[C@H](C)CN([C@@H](C)CO)C(=O)c2cc(NS(C)(=O)=O)ccc2O1	none (no result: FGF22 binding, DENV2 CPE, ERAP1 HTS inh)
C/C=C/c1ccc2c(c1)O[C@@H](CN(C)C(=O)Nc1ccccc1)[C@@H](C)CN([C@H](C)CO)S2(=O)=O	none
O=C(C[C@H]1CC[C@@H](NC(=O)Cc2ccccn2)[C@@H](CO)O1)NCCc1ccncc1	none
CCC(=O)Oc1ccc(NC(=O)c2ccco2)cc1	none
Cc1ccc(C(=O)Nc2c(C)cc(-c3ccccc3)oc2=O)cc1	FGF22 binding 43
Cc1ccc(C(=O)N(Cc2ccco2)c2c(N)n(Cc3ccccc3)c(=O)[nH]c2=O)cc1	none
CCCNC(=O)N1[C@H](C#N)[C@H](c2ccc(-c3ccc(C(=O)N(C)C)cc3)cc2)[C@@H]1CO	none
COc1ccc(NC(=O)COC(=O)c2c(C)noc2C)cc1Cl	DENV2 CPE 39 (no result: FGF22 binding)
C[C@@H]1CN([C@H](C)CO)S(=O)(=O)c2ccc(C#CC(C)(C)O)cc2O[C@@H]1CN(C)C(=O)C1CCCCC1	DENV2 CPE 20.4
Cc1cc(OC(=O)c2ccc(S(=O)(=O)N3CCCCC3)cc2)c([N+](=O)[O-])c(=O)[nH]1	none (no result: E-selectin induc)
O=C(O)c1ccccc1C(=O)N1CCN(Cc2ccc3c(c2)OCO3)CC1	none
CO[C@@H]1CN(C)C(=O)c2ccc(NC(=O)NC(C)C)cc2OC[C@@H](C)N(Cc2ccccn2)C[C@H]1C	none (no result: FGF22 binding)
COc1ccc2c3c(n(C)c2c1)[C@H](CO)N(C(=O)CC1CC1)CC31CN(Cc2ccccc2)C1	none
COc1ccc(S(=O)(=O)Nc2ccc3c(c2)C(=O)N([C@H](C)CO)C[C@H](C)[C@@H](CN(C)C)O3)cc1	DENV2 CPE 69
O=C(c1cccnc1)N1CC2(C1)[C@H](c1ccccc1)[C@@H](CO)N2Cc1ccccc1	DENV2 CPE 108
CO[C@H]1CN(C)C(=O)c2cc(NC(=O)c3cnccn3)ccc2OC[C@H](C)N(CC2CC2)C[C@@H]1C	DENV2 CPE 35
CCC(=O)N(C)C[C@@H]1Oc2ncc(C#Cc3ccccc3)cc2C(=O)N([C@@H](C)CO)C[C@@H]1C	none
COc1ccc2c3c(n(C)c2c1)[C@@H](CO)NCC31CCN(C(C)=O)CC1	none (no result: ERAP1 HTS inh)
CCN(CC(=O)Nc1cc(Cl)ccc1-n1cncn1)Cc1nc2ccccc2c(=O)[nH]1	CFTR F508del cor 14, DENV2 CPE 31
Cc1nnc(NC(=O)c2ccc(F)c(S(=O)(=O)N3CCOCC3)c2)s1	FGF22 binding 43.1
Cc1ccc(NC(=O)c2ccco2)c([N+](=O)[O-])c1	FGF22 binding 43 (no result: E-selectin induc)

Compound activity as filed in PubChem.
